Measured values published in ChEMBL document CHEMBL4308900, “Synthesis and identification of 2,4-bisanilinopyrimidines bearing 2,2,6,6-tetramethylpiperidine-N-oxyl as potential Aurora A inhibitors” (Bioorg Med Chem, 2019).
Active and inactive are the calls of the source. No cut-off for these calls is given here.

Experiments:
[1] = system: HeLa; test: Antiproliferative activity against human HeLa cells after 48 hrs by MTT assay; type: functional
Summary of the method: (§1)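 MTT assay: cells attached 4–6 h at 37 °C, 5% CO2, then exposed 48 h to graded concentrations from DMSO stocks; 5 mg/mL MTT added for 4 h, formazan dissolved in DMSO, absorbance at 490 nm. GI50 from log plot of percent of control versus concentration; mean of three independent experiments.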

[2] = system: A549; test: Antiproliferative activity against human A549 cells after 48 hrs by MTT assay; type: functional; summary of the method: as §1
[3] = system: HepG2; test: Antiproliferative activity against human HepG2 cells after 48 hrs by MTT assay; type: functional; summary of the method: as §1
[4] = system: LoVo; test: Antiproliferative activity against human LoVo cells after 48 hrs by MTT assay; type: functional; summary of the method: as §1
[5] = target: T1, Aurora kinase A (Homo sapiens, UniProt O14965); test: Inhibition of Aurora A (unknown origin) using kemptide acetate salt as substrate after 30 mins by kinase-Glo luminescence method
T1 sequence (O14965 whole entry): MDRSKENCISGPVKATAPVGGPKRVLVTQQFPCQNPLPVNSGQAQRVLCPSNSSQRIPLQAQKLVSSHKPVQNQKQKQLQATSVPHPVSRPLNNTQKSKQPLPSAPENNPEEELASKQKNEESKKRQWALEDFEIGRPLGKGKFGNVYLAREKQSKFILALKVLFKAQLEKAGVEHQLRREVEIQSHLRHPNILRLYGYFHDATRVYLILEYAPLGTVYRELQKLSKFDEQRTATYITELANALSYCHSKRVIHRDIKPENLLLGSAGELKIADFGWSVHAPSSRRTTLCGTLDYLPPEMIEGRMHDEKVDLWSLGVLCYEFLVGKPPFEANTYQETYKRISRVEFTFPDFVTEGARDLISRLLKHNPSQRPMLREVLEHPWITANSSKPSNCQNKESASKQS

[6] = target: Aurora kinase B (Homo sapiens, UniProt Q96GD4); test: Inhibition of Aurora B (unknown origin) using kemptide acetate salt as substrate after 30 mins by kinase-Glo luminescence method
[7] = system: HeLa; test: Induction of microtubule disruption in human HeLa cells at 1 uM after 24 hrs by DAPI staining based immunofluorescence microscopic analysis; type: functional, cell-based
Summary of the method: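 HeLa cells on coverslips treated 24 h (0.1 or 1 μM; DMSO control); fixed in 4% paraformaldehyde, permeabilised in 0.1% Triton X-100 with 2% BSA, anti-α-tubulin overnight at 4 °C, FITC secondary 2 h room temperature, DAPI for DNA; confocal imaging.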

[8] = system: HeLa; test: Cell cycle arrest in human HeLa cells assessed as accumulation at G1 phase at 5 uM after 12 hrs by propidium iodide staining-based flow cytometric analysis (reference value: 70.68%); type: functional
Summary of the method: (§2)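 HeLa cells exposed 12 h to 1 or 5 μM compound diluted from DMSO (DMSO control), fixed, stained with propidium iodide; DNA content measured by flow cytometry and G1, S, G2/M fractions calculated from the DNA histogram.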

[9] = system: HeLa; test: Cell cycle arrest in human HeLa cells assessed as accumulation at S phase at 5 uM after 12 hrs by propidium iodide staining-based flow cytometric analysis (reference value: 5.74%); type: functional; summary of the method: as §2
[10] = system: HeLa; test: Cell cycle arrest in human HeLa cells assessed as accumulation at G2/M phase at 5 uM after 12 hrs by propidium iodide staining-based flow cytometric analysis (reference value: 23.57%); type: functional; summary of the method: as §2
[11] = system: HeLa; test: Cell cycle arrest in human HeLa cells assessed as decrease in cyclin B1 protein expression at 5 uM after 12 hrs by Western blot analysis; type: functional, cell-based
Summary of the method: (§3)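 HeLa cells treated 12 h (0.1, 1, 5 μM for apoptosis proteins); lysed in Tris pH 7.5/NP-40/SDS buffer with protease inhibitors, equal protein on 10% SDS-PAGE, PVDF, 5% BSA block, primary antibodies overnight at 4 °C, β-actin loading control; mean ± SD.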

[12] = system: HeLa; test: Cell cycle arrest in human HeLa cells assessed as decrease in cdc2 protein expression at 5 uM after 12 hrs by Western blot analysis; type: functional, cell-based; summary of the method: as §3

Sequence of Aurora kinase B (Q96GD4 whole entry): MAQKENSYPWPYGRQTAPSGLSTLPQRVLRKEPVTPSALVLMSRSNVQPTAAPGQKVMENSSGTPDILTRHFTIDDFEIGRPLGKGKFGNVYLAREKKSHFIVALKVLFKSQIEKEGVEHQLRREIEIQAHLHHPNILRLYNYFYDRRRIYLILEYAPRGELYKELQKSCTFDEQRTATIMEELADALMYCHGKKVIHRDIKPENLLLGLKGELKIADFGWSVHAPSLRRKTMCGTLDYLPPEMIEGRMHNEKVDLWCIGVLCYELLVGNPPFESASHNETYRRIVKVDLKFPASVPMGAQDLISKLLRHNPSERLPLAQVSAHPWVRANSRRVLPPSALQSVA

Row | SMILES | GI50 [1] [µM] | GI50 [2] [µM] | GI50 [3] [µM] | GI50 [4] [µM] | GI50 ([2]; A549, 48 h) [µM] | GI50 ([3]; HepG2, 48 h) [µM] | IC50 [5] [µM] | IC50 [6] [µM] | Activity [7] | Activity [8] [%] | Activity [9] [%] | Activity [10] [%] | Activity [11] | Activity [12]
1 | CC1(C)CC(NC(=O)c2ccc(Nc3nc(Nc4ccc(C(=O)O)cc4)ncc3F)cc2)CC(C)(C)N1[O] | 21.3 | 18.5 | 26.8 | 65.3 |  |  |  |  |  |  |  |  |  | 
2 | CC1(C)CC(NC(=O)c2ccc(Nc3ncc(F)c(Nc4ccccc4Cl)n3)cc2)CC(C)(C)N1[O] | 8.4 |  |  | 2.7 | 2.3 | 1.2 | 0.00018 | 0.00111 |  |  |  |  |  | 
3 | CC1(C)CC(NC(=O)c2ccc(Nc3ncc([N+](=O)[O-])c(Nc4ccc(C(=O)Nc5cccc(Cl)c5)cc4)n3)cc2)CC(C)(C)N1[O] | 49.5 |  |  | 39.6 | 14.2 | 12.5 | 0.00011 | 0.027 |  |  |  |  |  | 
4 | CC1(C)CC(NC(=O)c2ccc(Nc3ncc(Br)c(Nc4ccccc4Cl)n3)cc2)CC(C)(C)N1[O] | 9.6 |  |  | 3.2 | 3.8 | 2.1 | 0.00046 | 0.00267 |  |  |  |  |  | 
5 | Cc1cc(Nc2cc(N3CCN(C)CC3)nc(Sc3ccc(NC(=O)C4CC4)cc3)n2)n[nH]1 | 46.2 | 35.8 | 53.3 | 45.3 |  |  |  |  | inactive | 34.4 | 26.6 | 39 | Active | Active
6 | CC1(C)CC(NC(=O)c2ccc(Nc3ncc([N+](=O)[O-])c(Nc4ccc(C(=O)Nc5ccc(Cl)cc5)cc4)n3)cc2)CC(C)(C)N1[O] | 53 |  |  | 46.3 | 17.2 | 24.1 | 0.02 | 0.00067 |  |  |  |  |  | 
7 | CC1(C)CC(NC(=O)c2ccc(Nc3nc(Nc4ccc(C(=O)O)cc4)ncc3Br)cc2)CC(C)(C)N1[O] | > 100 | > 100 | 35.8 | > 100 |  |  |  |  |  |  |  |  |  | 
8 | CC1(C)CC(NC(=O)c2ccc(Nc3ncc([N+](=O)[O-])c(Nc4cccc(O)c4)n3)cc2)CC(C)(C)N1[O] | 36.5 |  |  | 39.6 | 13.2 | 21.7 | 0.00014 | 0.0035 |  |  |  |  |  | 
9 | CC1(C)CC(NC(=O)c2ccc(Nc3nc(Nc4ccc(C(=O)O)cc4)ncc3Cl)cc2)CC(C)(C)N1[O] | 56.5 | > 100 | 48.2 | 56.6 |  |  |  |  |  |  |  |  |  | 
10 | CC1(C)CC(NC(=O)c2ccc(Nc3ncc(Cl)c(Nc4ccccc4Cl)n3)cc2)CC(C)(C)N1[O] | 10.2 |  |  | 3.2 | 3.6 | 1.6 | 0.00019 | 0.00029 |  |  |  |  |  | 
11 | CC1(C)CC(NC(=O)c2ccc(Nc3ncc([N+](=O)[O-])c(Nc4ccc(Cl)cc4)n3)cc2)CC(C)(C)N1[O] | 33.3 |  |  | 27.8 | 5.6 | 13 | 0.00161 | 0.00034 |  |  |  |  |  | 
12 | CC1(C)CC(NC(=O)c2ccc(Nc3ncc([N+](=O)[O-])c(Nc4ccc(C(=O)Nc5ccccc5Cl)cc4)n3)cc2)CC(C)(C)N1[O] | 23.2 |  |  | 28.5 | 2.5 | 3.4 | 0.00548 | 0.00307 |  |  |  |  |  | 
13 | CC1(C)CC(NC(=O)c2ccc(Nc3ncc([N+](=O)[O-])c(Nc4ccc(O)cc4)n3)cc2)CC(C)(C)N1[O] | 34.3 |  |  | 43.8 | 14.3 | 21.5 | 0.00059 | 0.0035 |  |  |  |  |  | 
14 | CC1(C)CC(NC(=O)c2ccc(Nc3ncc([N+](=O)[O-])c(Nc4ccccc4O)n3)cc2)CC(C)(C)N1[O] | 13.9 |  |  | 28.3 | 11.2 | 3.7 | 0.0085 | 0.0113 |  |  |  |  |  | 
15 | CC1(C)CC(NC(=O)c2ccc(Nc3nc(Nc4ccc(C(=O)O)cc4)ncc3[N+](=O)[O-])cc2)CC(C)(C)N1[O] | 27.3 | 29.6 | 11.8 | 27.4 |  |  |  |  |  |  |  |  |  | 
16 | CC1(C)CC(NC(=O)c2ccc(Nc3ncc([N+](=O)[O-])c(Nc4ccccc4Cl)n3)cc2)CC(C)(C)N1[O] | 53.1 |  |  | 35.2 | 2.8 | 3.7 | 0.00186 | 0.00329 |  |  |  |  |  | 
17 | CN1CCC(NC(=O)c2ccc(Nc3ncc(F)c(Nc4ccc(C(=O)Nc5ccccc5Cl)cc4)n3)cc2)CC1 | 11.3 |  |  | 12.4 | 8.9 | 13.4 | 0.00228 | 0.0491 |  |  |  |  |  | 
18 | CC1(C)CC(NC(=O)c2ccc(Nc3ncc([N+](=O)[O-])c(Nc4cccc(Cl)c4)n3)cc2)CC(C)(C)N1[O] | 43.2 |  |  | 67.8 | 31.3 | 42.1 | 0.00062 | 0.0195 |  |  |  |  |  | 
